Source: ChEMBL document CHEMBL5029200, “Imidazoline- and Benzamidine-Based Trypanosome Alternative Oxidase Inhibitors: Synthesis and Structure-Activity Relationship Studies” (ACS Med Chem Lett, 2022)

Legend:
[1] = Selectivity index, ratio of CC50 for HEK293 cells to EC50 for antitrypanosomal activity against bloodstream form trypomastigotes of wild type Trypanosoma brucei brucei Lister 427; format: toxicity; conditions: human, read-out: Selectivity Index
How it was run: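 Selectivity index = CC50 in HEK cells divided by EC50 against wild-type Lister 427. HEK cytotoxicity by resazurin assay. […] Both values from sigmoidal variable-slope nonlinear regression. n = 3.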

[2] = system: Trypanosoma brucei brucei; assay: Inhibition of recombinant Trypanosoma brucei brucei delta MTS TAO using ubiquinol as substrate measured at 40 uM after 2 mins by UV-vis spectrophotometry
[3] = system: Trypanosoma brucei brucei; assay: Inhibition of recombinant Trypanosoma brucei brucei delta MTS TAO using ubiquinol as substrate measured at 40 uM after 2 mins by UV-vis spectrophotometry
[4] = Inhibition of recombinant Trypanosoma brucei brucei delta MTS TAO using ubiquinol as substrate measured after 2 mins by UV-vis spectrophotometry
[5] = system: Trypanosoma brucei brucei; assay: Antitrypanosomal activity against bloodstream form trypomastigotes of wild type Trypanosoma brucei brucei Lister 427 assessed as reduction in parasite viability by resazurin-based assay; format: functional, organism-based
How it was run: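 Monomorphic bloodstream-form trypanosomes grown in complete HMI-9 with 10% fetal bovine serum. Resazurin viability assay using 23 doubling dilutions of each compound, starting at 100 μM. EC50 obtained by nonlinear regression fitted to a variable-slope sigmoid. n = 3.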

Cc1cc(O)cc(O)c1C(=O)NCCCCCCCCCCCCCCOc1ccc(C(=N)N)cc1
selectivity ratio [1]: 10.7

Cc1cc(O)cc(O)c1C(=O)NCCCCCCCCCCCCCCOc1ccc(C(=N)NO)cc1
selectivity ratio [1]: 6.9

C/C(=C\Cc1c(O)c(Cl)c(C)c(C=O)c1O)CC/C=C(\C)[C@@H]1CC(=O)C(C)(C)O1
inhibition [2]: 100%

Cc1cc(O)cc(O)c1C(=O)NCCCOc1ccc(C(=N)N)cc1
inhibition [3]: 48% | IC50 [4]: > 40000 nM

Cc1cc(O)cc(O)c1C(=O)NCCCCCCCCCCCCOc1ccc(C2=NCCN2)cc1
EC50 [5]: 1700 nM

Cc1cc(O)cc(O)c1C(=O)NCCCCCCOc1ccc(C#N)cc1
selectivity ratio [1]: 6.6
